The record followed here is ChEMBL document CHEMBL1268822, “Synthesis and biological evaluation of indolyl glyoxylamides as a new class of antileishmanial agents” (Bioorg Med Chem Lett, 2010).

The subject of one series is Leishmania donovani. Briefly: Antileishmanial activity against Leishmania donovani amastigotes infected in mouse J774A1 cells assessed as inhibition of parasite growth after 72 hrs by luciferase reporter gene assay. It is filed as functional, organism-based. To be noted: J774.A1, 72 h. The method in brief:
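J774A.1 macrophages seeded at 4 × 10⁴ cells/well in RPMI-1640 with 10% fetal calf serum, 37 °C CO₂, 24 h. Stationary-phase promastigotes then added at 4 × 10⁵/well and left to convert to intracellular amastigotes. Medium replaced with compound at 0.62–40 µM for 72 h at 37 °C. Steady Glo luciferase luminescence, growth inhibition relative to untreated controls.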

The nature of series [1]: (§1) Selectivity index, ratio of CC50 for mouse J774A1 cells to IC50 for Leishmania donovani amastigotes. It is filed as functional, J774.A1. The method in brief:
(§2)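 Ratio of CC50 in J-774 A-1 cells to IC50 against L. donovani amastigotes.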

Series [2] can be described thus: Toxicity in mouse J774A1 cells. It is filed as cell-based, J774.A1.
In the next series the test system is J774.A1. Described as §1. It is filed as functional. The method in brief: as §2

In the case of `CCc1ccc([C@H]2c3[nH]c4ccccc4c3C[C@H](C(=O)OC)N2C(=O)C(=O)c2c[nH]c3ccccc23)cc1`, in the series on Leishmania donovani, the IC50 amounted to 8.04 µM. Moreover, in series [1], the “Selectivity Index” value amounted to 3.84. The same molecule registered a CC50 in series [2] of 30.9 µM.
As to `CCc1ccc([C@@H]2c3[nH]c4ccccc4c3C[C@H](C(=O)OC)N2C(=O)C(=O)c2c[nH]c3ccccc23)cc1`, the IC50 in the series on Leishmania donovani was found to be 5.17 µM. In addition, the “Selectivity Index” value in series [1] is reported as 31.48. The same molecule displayed a CC50 in series [2] of 163 µM.
Regarding sodium stibogluconate, the Selectivity Index in the series with J774.A1 is 5.53.
Regarding `COC(=O)[C@@H]1Cc2c([nH]c3ccccc23)[C@@H](c2ccccc2Br)N1C(=O)C(=O)c1c[nH]c2ccccc12`, the IC50 in the series with Leishmania donovani came to 3.79 µM. In addition, in series [1], the “Selectivity Index” value came out at 7.94. Half-maximal cytotoxicity in series [2] (CC50) was put at 30.1 µM.
Take `COC(=O)[C@@H]1Cc2c([nH]c3ccccc23)[C@H](c2ccc(C)cc2)N1C(=O)C(=O)c1c[nH]c2ccccc12`: the IC50 in the series with Leishmania donovani is 7.37 µM. Further, in series [1], the “Selectivity Index” value was determined as 3.72. Besides, it took 27.4 µM to reach half-maximal cytotoxicity in series [2] (CC50).
Take `COC(=O)[C@H]1Cc2c([nH]c3ccccc23)[C@H](c2ccc(C(C)C)cc2)N1C(=O)C(=O)c1c[nH]c2ccc(Br)cc12`: the IC50 in the series on Leishmania donovani stood at 4.44 µM. Besides, the “Selectivity Index” value in series [1] is 2.04. Besides, the CC50 in series [2] was determined as 9.04 µM.
As to `CCc1ccc([C@H]2c3[nH]c4ccccc4c3C[C@H](C(=O)OC)N2C(=O)C(=O)c2c[nH]c3ccc(Br)cc23)cc1`, the IC50 in the series with Leishmania donovani amounted to 5.86 µM. Further, in series [1], the “Selectivity Index” value is given as 1.62. Besides, the CC50 in series [2] came out at 9.48 µM.
`COC(=O)[C@@H]1Cc2c([nH]c3ccccc23)[C@@H](c2ccccc2Br)N1C(=O)C(=O)c1c[nH]c2ccc(Br)cc12`: the IC50 in the series on Leishmania donovani was 4.09 µM. In addition, in series [1], the “Selectivity Index” value is recorded as 1.77. In series [2], it took 7.25 µM to reach half-maximal cytotoxicity (CC50).
With `COC(=O)[C@H]1Cc2c([nH]c3ccccc23)[C@@H](c2ccc(C(C)C)cc2)N1C(=O)C(=O)c1c[nH]c2ccccc12`, in the series with Leishmania donovani, the IC50 worked out at 6.74 µM. In addition, the “Selectivity Index” value in series [1] is given as 4.84. This molecule yielded a CC50 in series [2] of 32.6 µM.
Take `COC(=O)[C@@H]1Cc2c([nH]c3ccccc23)[C@@H](c2ccc(C)cc2)N1C(=O)C(=O)c1c[nH]c2ccc(Br)cc12`: the IC50 in the series with Leishmania donovani worked out at 4.79 µM. Moreover, in series [1], the “Selectivity Index” value is recorded as 1.84. Besides, it took 8.83 µM to reach half-maximal cytotoxicity in series [2] (CC50).
Turning to `COC(=O)[C@H]1Cc2c([nH]c3ccccc23)[C@@H](c2ccc(C(C)C)cc2)N1C(=O)C(=O)c1c[nH]c2ccc(Br)cc12`, in the series on Leishmania donovani, the IC50 came to 3.91 µM. Moreover, the “Selectivity Index” value in series [1] was determined as 1.99. The same molecule had a CC50 in series [2] of 7.77 µM.
Take `COC(=O)[C@H]1Cc2c([nH]c3ccccc23)[C@H](c2ccc(C(C)C)cc2)N1C(=O)C(=O)c1c[nH]c2ccccc12`: the IC50 in the series with Leishmania donovani turned out to be 6.02 µM. Moreover, the “Selectivity Index” value in series [1] is reported as 2.51. This molecule also gave a CC50 in series [2] of 15.1 µM.
Regarding `COC(=O)[C@@H]1Cc2c([nH]c3ccccc23)[C@H](c2ccc(C)cc2)N1C(=O)C(=O)c1c[nH]c2ccc(Br)cc12`, the IC50 in the series on Leishmania donovani worked out at 5.18 µM. Besides, the “Selectivity Index” value in series [1] is recorded as 1.95. For the same molecule, the CC50 in series [2] stood at 10.1 µM.
As to `COC(=O)[C@@H]1Cc2c([nH]c3ccccc23)[C@@H](c2ccc(C)cc2)N1C(=O)C(=O)c1c[nH]c2ccccc12`, the IC50 in the series on Leishmania donovani was found to be 6.79 µM. The “Selectivity Index” value in series [1] is reported as 5.07. In addition, it took 34.4 µM to reach half-maximal cytotoxicity in series [2] (CC50).
The corresponding values for `CCc1ccc([C@@H]2c3[nH]c4ccccc4c3C[C@H](C(=O)OC)N2C(=O)C(=O)c2c[nH]c3ccc(Br)cc23)cc1` are 5.36 µM, 2.17 and 11.6 µM.
Regarding `COC(=O)[C@@H]1Cc2c([nH]c3ccccc23)[C@@H](c2ccc(Cl)cc2)N1C(=O)C(=O)c1c[nH]c2ccccc12`, in the series on Leishmania donovani, the IC50 came out at 4.36 µM. For the same molecule, the “Selectivity Index” value in series [1] is 2.6. Moreover, the CC50 in series [2] was found to be 11.3 µM.
For `COC(=O)[C@@H]1Cc2c([nH]c3ccccc23)[C@@H](c2ccc(Cl)cc2)N1C(=O)C(=O)c1c[nH]c2ccc(Br)cc12`, in the series with Leishmania donovani, the IC50 stood at 4.02 µM. For the same molecule, in series [1], the “Selectivity Index” value was 1.9. Further, the CC50 in series [2] was found to be 7.64 µM.
